Data: ChEMBL document CHEMBL1121404, “Synthesis and study of conformationally defined enantiomers of local anesthetics and conformationally defined enantiomers of fluorescent dyes designed to label electrically excitable membranes” (1980)

Assays:
[1] = test system: Majidae; assay: The compound was tested for optical responses recorded from spider crab walking leg nerve bundles upon staining.; type: functional
How it was run: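 Nerve bundles stained 30 min in Tris-buffered artificial sea water (pH 8) with 25-50 nM dye, poorly soluble dyes first dissolved in 0.1 mL 95% EtOH per 100 mL; excitation with 365 ± 10 nm light from xenon-mercury lamp; time-averaged fluorescence recorded with extracellular compound action potential; ΔI/I (excitation-linked change over resting intensity); mean ± SE of 2-8 experiments.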

[2] = test system: Majidae; assay: The compound was tested for its ability to block the excitability of spider crab walking leg nerve bundles, peak action potential amplitude, recorded by a pair of external Ag-AgCl electrodes.; type: functional
How it was run: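 Libinia emarginata claw/walking-leg nerve bundles; compound applied in external bath at 1 mM for 20 min in physiological saline (416 mM NaCl, 10 mM KCl, 11 mM CaCl2, 55 mM MgCl2, 2.5 mM NaHCO3, pH 8.0); 0.4-ms threshold pulses; 18-20 °C; % decrease in peak compound action potential amplitude via external Ag-AgCl electrodes; mean ± SE of 4-6 experiments.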

[3] = test system: Majidae; assay: The compound was tested for its ability to block the excitability of spider crab walking leg nerve bundles, the peak action potential amplitude, upon washing in physiological saline for 20 minutes.; type: functional, organism-based
How it was run: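 Spider crab (Libinia emarginata) nerve bundles exposed to 1 mM compound in bath for 20 min, then washed 20 min in physiological saline (pH 8.0); stimulation with 0.4-ms threshold pulses at 18-20 °C; value is percent recovery of peak compound action potential amplitude relative to control; mean ± SE of 4-6 experiments.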

SMILES | Delta I/I [1] | Decrease [2] | Recovery [3]
CN(C)c1cccc2c(C(=O)N[C@@H](CO)Cc3ccccc3)cccc12 | 0.00025 | – | –
CN(C)c1cccc2c(S(=O)(=O)N[C@H](CO)Cc3ccccc3)cccc12 | 0.00018 | – | –
CN(C)c1cccc2c(S(=O)(=O)N[C@@H](CO)Cc3ccccc3)cccc12 | 0.00015 | – | –
C[C@H](Cc1ccccc1)NC(=O)c1cccc2c(N(C)C)cccc12 | 0.00035 | – | –
CN(C)c1cccc2c(C(=O)N[C@H](CO)Cc3ccccc3)cccc12 | 0.00024 | – | –
C[C@H](Cc1ccccc1)NS(=O)(=O)c1cccc2c(N(C)C)cccc12 | 8.5e-05 | – | –
C[C@H](Cc1ccc([N+](=O)[O-])cc1)N(C)C | – | 93% | 46%
C[C@@H](Cc1ccccc1)NS(=O)(=O)c1cccc2c(N(C)C)cccc12 | 7e-05 | – | –
C[C@@H](Cc1ccc([N+](=O)[O-])cc1)N(C)C | – | 84% | 35%
C[C@@H](Cc1ccccc1)NC(=O)c1cccc2c(N(C)C)cccc12 | 0.00038 | – | –
C[C@@H](Cc1ccc(N)cc1)N(C)C | – | 33% | 100%
C[C@H](Cc1ccc(N)cc1)N(C)C | – | 28% | 100%
